Holding throughout (type): functional
Assay [1] deals with Staphylococcus aureus. Kind of assay: Antibacterial activity against Staphylococcus aureus NCIM 5021 at 100 ug/disk after 24 hrs by agar disk diffusion method. The note with it: NCIM 5021, 24 h, read-out: IZ. A digest of the protocol:
(§1)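 Agar disc diffusion on nutrient agar plates pre-inoculated with each bacterium. Sterile 6 mm filter-paper discs were moistened with compound in DMSO at the stated per-disc amount. Plates were incubated at 37 °C, and the growth-inhibition zone diameter was read after 24 h. Each determination was run in triplicate, and the mean of three independent readings is reported.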
(A growth-free zone around the sample is the usual read-out of agar diffusion tests.)

For assay [2], the system named is Staphylococcus aureus. The experiment in a line: Antibacterial activity against Staphylococcus aureus NCIM 5021 at 200 ug/disk after 24 hrs by agar disk diffusion method. Particulars: NCIM 5021, 24 h, read-out: IZ. A digest of the protocol:
as §1

Assay [3] relates to Bacillus subtilis. Kind of assay: Antibacterial activity against Bacillus subtilis NCIM 2063 at 100 ug/disk after 24 hrs by agar disk diffusion method. Particulars: NCIM 2063, 24 h, read-out: IZ. In outline: as §1
For assay [4], the system named is Bacillus subtilis. Kind of assay: Antibacterial activity against Bacillus subtilis NCIM 2063 at 200 ug/disk after 24 hrs by agar disk diffusion method. Particulars: NCIM 2063, 24 h, read-out: IZ. In outline: as §1
The subject of assay [5] is Klebsiella pneumoniae. The experiment in a line: Antibacterial activity against Klebsiella pneumoniae NCIM 2957 at 100 ug/disk after 24 hrs by agar disk diffusion method. The note with it: NCIM 2957, 24 h, read-out: IZ. A digest of the protocol:
as §1

The subject of assay [6] is Klebsiella pneumoniae. Kind of assay: Antibacterial activity against Klebsiella pneumoniae NCIM 2957 at 200 ug/disk after 24 hrs by agar disk diffusion method. The note with it: NCIM 2957, 24 h, read-out: IZ. In outline: as §1
The subject of assay [7] is Proteus vulgaris. Kind of assay: Antibacterial activity against Proteus vulgaris NCIM 2027 at 100 ug/disk after 24 hrs by agar disk diffusion method. The note with it: NCIM 2027, 24 h, read-out: IZ. In outline:
as §1

In assay [8] the test system is Proteus vulgaris. Kind of assay: Antibacterial activity against Proteus vulgaris NCIM 2027 at 200 ug/disk after 24 hrs by agar disk diffusion method. Particulars: NCIM 2027, 24 h, read-out: IZ. A digest of the protocol:
as §1

In assay [9] the test system is Fusarium solani. The experiment in a line: Antifungal activity against Fusarium solani NCIM 1330 at 100 ug/disk after 48 hrs by agar disk diffusion method. The note with it: NCIM 1330, 48 h, read-out: IZ. In outline:
(§2)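 Fungal disc diffusion on nutrient agar plates pre-inoculated with each fungus. 6 mm sterile paper discs carried the compound in DMSO at the stated amount per disc. Plates were held at 37 °C, and inhibition-zone diameter was measured after 48 h. Values are the mean of three independent triplicate readings.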

Assay [10] deals with Fusarium solani. Kind of assay: Antifungal activity against Fusarium solani NCIM 1330 at 200 ug/disk after 48 hrs by agar disk diffusion method. The note with it: NCIM 1330, 48 h, read-out: IZ. In outline: as §2
Assay [11] relates to Curvularia lunata. The experiment in a line: Antifungal activity against Curvularia lunata NCIM 716 at 100 ug/disk after 48 hrs by agar disk diffusion method. Particulars: NCIM 716, 48 h, read-out: IZ. In outline: as §2
Assay [12] deals with Curvularia lunata. The experiment in a line: Antifungal activity against Curvularia lunata NCIM 716 at 200 ug/disk after 48 hrs by agar disk diffusion method. The note with it: NCIM 716, 48 h, read-out: IZ. A digest of the protocol:
as §2

For assay [13], the system named is Aspergillus niger. Kind of assay: Antifungal activity against Aspergillus niger NCIM 596 at 100 ug/disk after 48 hrs by agar disk diffusion method. Particulars: NCIM 596, 48 h, read-out: IZ. In outline:
as §2

In assay [14] the test system is Aspergillus niger. The experiment in a line: Antifungal activity against Aspergillus niger NCIM 596 at 200 ug/disk after 48 hrs by agar disk diffusion method. Particulars: NCIM 596, 48 h, read-out: IZ. In outline: as §2
The subject of assay [15] is Radical scavenging activity. Kind of assay: Antioxidant activity assessed as DPPH free radical scavenging activity at 100 uM after 20 mins. In outline: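 DPPH scavenging: compound solutions were added to DPPH in dioxane/ethanol and kept at ambient temperature for 20 min. Absorbance was read at 517 nm. The test–control difference was expressed as percent DPPH radical scavenging.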
For orientation: Loss of DPPH colour is used to gauge radical scavenging.

Assay [16] is described as follows: Antioxidant activity assessed as nitric oxide production at 100 uM after 120 mins by Griess reagent method. A digest of the protocol:
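Nitric oxide assay with Griess read-out. At intervals, 0.5 ml of incubation solution was mixed with 0.5 ml Griess reagent (1% sulfanilamide, 0.1% N-naphthylethylenediamine dihydrochloride, 2% o-phosphoric acid in water). The control received an equal amount of solvent and was handled identically.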
For orientation: The Griess reaction detects nitrite, a stable product of nitric oxide.

As to `Cc1ccc(C(=O)CC(C(=O)c2ccc(C)cc2)C2C(N)=NN=C2N)cc1` (centres undefined), the zone of inhibition at 100 µg/disc amounted to 25 mm in assay [1]; 27 mm in [3]; 25 mm in assay [5]; 24 mm in assay [7]; 32 mm in [9]; 31 mm in assay [11]. For the same molecule, the zone of inhibition at 100 µg/disc in [13] was 30 mm. Besides, the zone of inhibition at 200 µg/disc came to 28 mm in [2]; 29 mm in assay [4]; 27 mm in assay [6]; 26 mm in [8]; 35 mm in assay [10]; 33 mm in assay [12]. Moreover, the zone of inhibition at 200 µg/disc in assay [14] came to 31 mm. Also, the inhibition (usually the drop in the measured response relative to a control, in per cent) in assay [15] is 66.5%; in assay [16], 68.2%.
Consider `NC1=NC(=S)N=C(N)C1C(CC(=O)c1ccc(Cl)cc1)C(=O)c1ccc(Cl)cc1` (centres undefined), for which the zone of inhibition at 100 µg/disc in assay [1] amounted to 25 mm; in assay [3], 23 mm; in [5], 19 mm; in assay [7], 20 mm; in assay [9], 19 mm; in [11], 17 mm. In addition, the zone of inhibition at 100 µg/disc in assay [13] was determined as 15 mm. For the same molecule, the zone of inhibition at 200 µg/disc in assay [2] was found to be 26 mm; in assay [4] it was 25 mm; in assay [6], 22 mm; in assay [8] it was 22 mm; in assay [10], 22 mm; in assay [12], 21 mm. Also, the zone of inhibition at 200 µg/disc in assay [14] stood at 20 mm. The figures for the inhibition in assay [15] and in assay [16] were 41.6% and 43.4%, respectively.
Regarding `NC1=NC(=O)N=C(N)C1C(CC(=O)c1ccc(Cl)cc1)C(=O)c1ccc(Cl)cc1` (centres undefined), the zone of inhibition at 100 µg/disc in assay [1] came to 13 mm; in assay [3], 12 mm; in assay [5], 11 mm; in [7], 10 mm; in assay [9], 17 mm; in assay [11], 14 mm. Besides, in [13], the zone of inhibition at 100 µg/disc stood at 16 mm. The zone of inhibition at 200 µg/disc in assay [2] stood at 15 mm; in assay [4] it was 14 mm; in assay [6], 13 mm; in assay [8] it was 12 mm; in assay [10] it was 19 mm; in [12] it was 18 mm. For the same molecule, in [14], the zone of inhibition at 200 µg/disc is 20 mm. Further, the values for the inhibition in [15] and in assay [16] were 41% and 39.4%, respectively.
In the case of `Cc1ccc(C(=O)CC(C(=O)c2ccc(C)cc2)C2C(N)=NC(=O)N=C2N)cc1` (centres undefined), the zone of inhibition at 100 µg/disc was 12 mm in assay [1]; 11 mm in [3]; 10 mm in [5]; 13 mm in assay [7]; 14 mm in [9]; 15 mm in [11]. The zone of inhibition at 100 µg/disc in assay [13] turned out to be 13 mm. Moreover, the zone of inhibition at 200 µg/disc worked out at 15 mm in assay [2]; 12 mm in assay [4]; 12 mm in [6]; 14 mm in assay [8]; 18 mm in assay [10]; 17 mm in [12]. Besides, the zone of inhibition at 200 µg/disc in assay [14] was determined as 15 mm. The inhibition in assay [15] was determined as 28.6%; in assay [16], 27.2%.
